The source of these data is PubChem BioAssay.

Experiment [1] is described as follows: inhibitors of TNFa-induced NFkB p65 translocation, primary screen, imaging, HUVEC, MLSMR starter and 10KST1 sets (AID 438;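 active = inhibition above 20% together with a positive visual image hit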;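 note: compound added about 3h40 before a 20 min TNFalpha stimulation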;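 for inhibition: signal is the nuclear over cytoplasmic p65 intensity ratio per well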). Conditions: HUVEC TNFa-induced p65 nuclear translocation; cell count: measured here: nuclei count (cytotoxicity indicator), at 2.08 µM; inhibition: at 2 µM, stronger effect = higher value, 0% TNFa-plus-vehicle, 100% no-TNFa wells.
The nature of experiment [2]: inhibitors of mutant huntingtin aggregation, primary screen, imaging, exon1htt(103Q)mCFP cells, high-content imaging (AID 483;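 active = visual image review flags a hit and inhibition of aggregation exceeds 20%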;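 note: compound exposure lasted 3 days before fixation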;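 for nuclei count: percent of the per-plate median nuclei count of sample wells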). The settings on record: exon1htt(103Q)mCFP cell line, aggregate imaging, at 2 µM; inhibition of aggregation: stronger effect = higher value; nuclei count: measured here: cell count, toxicity.
The nature of experiment [3]: inhibitors of E-selectin induction by TNFa, primary screen, imaging, HUVEC, immunofluorescence, MLSMR starter and 10KST1 sets (AID 487;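 active = visually confirmed hit in the image check and inhibition above 20%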;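 for inhibition: signal is fraction of cell area covered by stained E-selectin grains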;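 for nuclei count: 100% = median nuclei count of all wells on the same plate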). The settings on record: HUVEC TNFalpha-induced E-selectin immunofluorescence imaging, at 2 µM; inhibition: stronger effect = higher value; nuclei count: measured here: cell number, toxicity.
The target in experiment [4] is Voltage-gated potassium channel subunit beta-2 (Rattus norvegicus) (UniProt P62483). In words: KvBeta enzyme negative modulators, primary screen, biochemical, NADPH fluorescence (AID 622;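 active = fluorescence slope higher than the sample average by over 3 SD, cut at about -0.22 in these data, passing the limit was not always enough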;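 note: slope of raw intensity against log time taken from 70 to 1610 s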). Conditions: recombinant KvBeta, 4-cyanobenzaldehyde reduction, at 10 µM, stronger effect = higher value.
Sequence of Voltage-gated potassium channel subunit beta-2 (Rattus norvegicus) (P62483 whole entry, looked up): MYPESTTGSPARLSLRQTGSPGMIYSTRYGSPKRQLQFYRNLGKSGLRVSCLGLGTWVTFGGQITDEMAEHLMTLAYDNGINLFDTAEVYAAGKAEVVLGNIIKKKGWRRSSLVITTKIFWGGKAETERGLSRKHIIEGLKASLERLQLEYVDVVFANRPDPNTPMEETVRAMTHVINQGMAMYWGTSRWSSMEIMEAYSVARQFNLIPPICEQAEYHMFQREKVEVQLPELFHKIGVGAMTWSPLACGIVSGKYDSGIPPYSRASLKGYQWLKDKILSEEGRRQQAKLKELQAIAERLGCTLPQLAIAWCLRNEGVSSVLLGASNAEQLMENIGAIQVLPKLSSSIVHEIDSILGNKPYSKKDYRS
The target is the same in experiment [5]. In words: KvBeta positive modulators, primary screen, biochemical, NADPH fluorescence (AID 623;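 active = NADPH fluorescence slope more negative than the mean of all samples by about 3 SD, 99.7% confidence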;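 note: fluorescence intensity change per second fitted from 20 to 320 s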). The settings on record: Recombinant KvBeta, NADPH fluorescence decrease slope, 10 min; at 10 µM; stronger effect = lower value.
Experiment [6] has as its target Muscarinic acetylcholine receptor M4 (Homo sapiens) (UniProt P08173). In words: compounds altering M4/GIRK thallium flux, either direction, primary screen, M4 allosteric agonist project, cell-based, HEK293 M4/GIRK, BTC-AM (AID 625;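 active = fluorescence slope after compound addition differing from the mean of all tested samples at 99.7% confidence, mostly higher but some lower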;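 note: thallium influx through GIRK channels coupled to M4 in HEK293 cells with BTC-AM dye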). The settings on record: at 10 µM, actives lie on both sides. An outline of the steps: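 assay system = HEK293 cells with M4 receptor and GIRK channels | medium = pH 7.3 thallium assay buffer | doses = 10 µM final, single point | timing = cells overnight at 37 °C, BTC-AM loading 1 h, reads 2 min total | signal = BTC-AM fluorescence, 1 Hz kinetic reads | read-out = post-addition slope, 15–24 s, of baseline-normalized fluorescence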

Experiment [7] can be described thus: inhibitors of Sendai virus-induced IRF3 signaling, primary screen, TLR/RLR signaling modifier project, cell-based, Sendai virus stimulus, luciferase, 10K MLSCN set (AID 602276;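 active = inhibition at or above 50% at 10 µM; inactive = inhibition below 50%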;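 note: firefly luciferase from ISG56 promoter only with Renilla not read in this screen; 0% = Sendai virus plus DMSO and 100% = medium plus DMSO without virus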). Conditions: HEK293 RL24 IRF3 luciferase reporter, at 10 µM, stronger effect = higher value.
Experiment [8] can be described thus: inhibitors of poly I:C-induced TLR3 signaling, primary screen, cell-based, poly I:C stimulus, luciferase, 10K MLSCN set (AID 602277). Conditions: HEK293-TLR3 RL24 IRF3 luciferase reporter, at 10 µM, stronger effect = higher value.

Active and inactive are the calls of the source.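 Rule for the calls, unless noted: active = inhibition of the reporter signal at or above 50%; inactive = inhibition below 50%.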

Sequence of Muscarinic acetylcholine receptor M4 (Homo sapiens) (P08173 whole entry, looked up): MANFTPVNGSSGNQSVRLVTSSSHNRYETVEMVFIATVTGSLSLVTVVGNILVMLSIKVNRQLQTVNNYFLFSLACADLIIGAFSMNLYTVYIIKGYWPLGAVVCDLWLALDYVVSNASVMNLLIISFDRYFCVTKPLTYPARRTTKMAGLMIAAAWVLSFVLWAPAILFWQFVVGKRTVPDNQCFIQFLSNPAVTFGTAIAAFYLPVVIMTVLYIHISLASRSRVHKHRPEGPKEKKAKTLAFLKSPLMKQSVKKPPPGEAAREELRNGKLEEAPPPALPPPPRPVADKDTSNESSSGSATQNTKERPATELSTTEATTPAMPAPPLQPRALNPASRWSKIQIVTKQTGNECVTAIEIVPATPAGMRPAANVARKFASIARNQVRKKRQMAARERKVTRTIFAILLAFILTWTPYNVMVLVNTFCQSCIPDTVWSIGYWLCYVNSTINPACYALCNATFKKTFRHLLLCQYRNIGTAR

For `CCNc1oc(COc2ccccc2F)nc1C#N`, the cell count in experiment [1] was 318. In addition, the inhibition in experiment [1] is 14.7% (inactive); in experiment [3] it was -8.8% (inactive); in experiment [7] it was 0.938% (inactive); in experiment [8], -48.6% (inactive). Also, the inhibition of aggregation in experiment [2] was -13.4% (inactive). Further, the nuclei count came to 106% in experiment [2] and 94.1% in experiment [3]. The fluorescence slope is -0.578 (inactive) in experiment [4] and 0.00601 (inactive) in experiment [6]. Further, the NADPH fluorescence slope in experiment [5] was -2.3e-07 (inactive).
As to `CC(C(=O)N1c2ccc(F)cc2CCC1C)N1C(=O)c2ccccc2C1=O` (centres undefined), the cell count in experiment [1] worked out at 490. The inhibition in experiment [1] was 5% (inactive); in experiment [3], -158% (inactive); in experiment [7], 10.8% (inactive); in experiment [8], 11.7% (inactive). Also, in experiment [2], the inhibition of aggregation is 1.1% (inactive). In addition, the nuclei count in experiment [2] stood at 118%; in experiment [3], 138%. The fluorescence slope in experiment [4] is -0.452 (inactive); in experiment [6], 0.00501 (inactive). Besides, the NADPH fluorescence slope in experiment [5] was -4.6e-05 (inactive).
In the case of `O=C(O)c1cc(/C=N\O)ccc1OCc1ccccc1`, the cell count in experiment [1] came out at 697. Besides, the inhibition was -6.9% (inactive) in experiment [1], -30.9% (inactive) in experiment [3], -0.244% (inactive) in experiment [7] and 11.6% (inactive) in experiment [8]. Moreover, the inhibition of aggregation in experiment [2] is 2.9% (inactive). Also, the nuclei count in experiment [2] is 112%; in experiment [3], 104%. Besides, the fluorescence slope in experiment [4] is -0.545 (inactive); in experiment [6], 0.007 (inactive). For the same molecule, the NADPH fluorescence slope in experiment [5] is -1.3e-05 (inactive).
In the case of `COc1ccc(-n2ncc3c(NCc4ccccn4)ncnc32)cc1`, in experiment [1], the cell count was found to be 463. The inhibition in experiment [1] was -1.9% (inactive); in experiment [3], 14.4% (inactive); in experiment [7] it was -12.7% (inactive); in experiment [8] it was -61.6% (inactive). Further, in experiment [2], the inhibition of aggregation was 7.6% (inactive). In addition, the nuclei count in experiment [2] was found to be 94%; in experiment [3], 102%. For the same molecule, the values for the fluorescence slope in experiment [4] and in experiment [6] were -0.541 (inactive) and 0.0051 (inactive), respectively. Moreover, in experiment [5], the NADPH fluorescence slope was -4e-05 (inactive).
Regarding `COc1cccc(NC(=O)Nc2cccs2)c1`, the cell count in experiment [1] was 355. In addition, the inhibition was -1.5% (inactive) in experiment [1], 9.9% (inactive) in experiment [3], -20.2% (inactive) in experiment [7] and -76.7% (inactive) in experiment [8]. Also, the inhibition of aggregation in experiment [2] was -5.7% (inactive). The values for the nuclei count in experiment [2] and in experiment [3] were 93.5% and 115%, respectively. In addition, the fluorescence slope in experiment [4] is -0.483 (inactive); in experiment [6], 0.00925 (active). For the same molecule, in experiment [5], the NADPH fluorescence slope is 0.00014 (inactive).
For `CCCC(O)(CCN(C)C)c1ccc(OC)cc1` (centres undefined), the cell count in experiment [1] amounted to 701. Moreover, the inhibition in experiment [1] is 6.7% (inactive); in experiment [3], -50.6% (inactive); in experiment [7] it was 21.2% (inactive); in experiment [8], 29.6% (inactive). The inhibition of aggregation in experiment [2] is 18.4% (inactive). Besides, the nuclei count is 95.2% in experiment [2] and 87.3% in experiment [3]. The fluorescence slope in experiment [4] is -0.543 (inactive); in experiment [6] it was 0.00506 (inactive). The NADPH fluorescence slope in experiment [5] is -8.4e-06 (inactive).
Consider `COC(=O)Cn1c2c(c3cc(C)ccc31)CCCC2`, for which, in experiment [1], the cell count amounted to 640. Further, the inhibition in experiment [1] was -9.9% (inactive); in experiment [3], -28.6% (inactive); in experiment [7], 18.4% (inactive); in experiment [8], 21.6% (inactive). In experiment [2], the inhibition of aggregation is 23.1% (inactive). The figures for the nuclei count in experiment [2] and in experiment [3] were 91.1% and 111%, respectively. In addition, the fluorescence slope is -0.523 (inactive) in experiment [4] and 0.00431 (inactive) in experiment [6]. Moreover, in experiment [5], the NADPH fluorescence slope was -0.000167 (inactive).
Consider `c1ccc(-c2n[nH]c3ccccc23)cc1`, for which the cell count in experiment [1] worked out at 708. Moreover, the inhibition in experiment [1] was -3% (inactive); in experiment [3] it was -13.1% (inactive); in experiment [7] it was -14% (inactive); in experiment [8] it was -30% (inactive). Moreover, the inhibition of aggregation in experiment [2] was 13.9% (inactive). Further, the nuclei count in experiment [2] is 116%; in experiment [3], 106%. Also, the fluorescence slope was -0.55 (inactive) in experiment [4] and 0.00778 (inactive) in experiment [6]. Moreover, the NADPH fluorescence slope in experiment [5] is -5.6e-05 (inactive).
Regarding `CC1=C(C(N)=O)C(c2ccc(Cl)cc2Cl)n2ncnc2N1` (centres undefined), the cell count in experiment [1] was found to be 631. The inhibition was -2.5% (inactive) in experiment [1], -129% (inactive) in experiment [3], 29.3% (inactive) in experiment [7] and 33.2% (inactive) in experiment [8]. Also, the inhibition of aggregation in experiment [2] was 18.4% (inactive). The nuclei count in experiment [2] worked out at 105%; in experiment [3], 106%. The fluorescence slope is -0.558 (inactive) in experiment [4] and 0.00707 (inactive) in experiment [6]. In addition, the NADPH fluorescence slope in experiment [5] was 2e-05 (inactive).
With `COc1ccc(OCC(=O)N2CCN(C(=O)c3cccs3)CC2)cc1`, the cell count in experiment [1] was 365. Also, the inhibition in experiment [1] was -7% (inactive); in experiment [3], -51.4% (inactive); in experiment [7] it was 21.2% (inactive); in experiment [8], 17.7% (inactive). Moreover, the inhibition of aggregation in experiment [2] was -31.2% (inactive). For the same molecule, the figures for the nuclei count in experiment [2] and in experiment [3] were 89% and 124%, respectively. Besides, the fluorescence slope in experiment [4] is -0.57 (inactive); in experiment [6], 0.00633 (inactive). Further, the NADPH fluorescence slope in experiment [5] was -5.4e-05 (inactive).
On to `C=CCn1c(=O)/c(=C/c2ccc(O)cc2)s/c1=C(/C#N)c1nnc2n1CCCCC2`, for which the cell count in experiment [1] was 483. The inhibition in experiment [1] was -0.5% (inactive); in experiment [3], -5.3% (inactive); in experiment [7] it was 17.7% (inactive); in experiment [8], -30% (inactive). In addition, in experiment [2], the inhibition of aggregation was 11.1% (inactive). Also, the results for the nuclei count in experiment [2] and in experiment [3] were 112% and 116%, respectively. Also, the values for the fluorescence slope in experiment [4] and in experiment [6] were -0.332 (inactive) and 0.00728 (inactive), respectively. Besides, in experiment [5], the NADPH fluorescence slope is -4.5e-05 (inactive).
As for `O=C(CN1C(=O)NC2(CCCCCC2)C1=O)N1CCC(Cc2ccccc2)CC1`, the cell count in experiment [1] was found to be 444. Further, the inhibition in experiment [1] was 2.9% (inactive); in experiment [3], -38.1% (inactive); in experiment [7], 0.617% (inactive); in experiment [8], 15.9% (inactive). Besides, the inhibition of aggregation in experiment [2] is -3.9% (inactive). The nuclei count was found to be 99.8% in experiment [2] and 104% in experiment [3]. In addition, the fluorescence slope was -0.366 (inactive) in experiment [4] and 0.00581 (inactive) in experiment [6]. Also, the NADPH fluorescence slope in experiment [5] was 2.2e-05 (inactive).
In the case of `O=C(NCc1ccccc1)N1CCn2c(nc3ccccc32)C1`, the cell count in experiment [1] was 555. Also, the inhibition in experiment [1] was 2.5% (inactive); in experiment [3], -13.3% (inactive); in experiment [7], -0.797% (inactive); in experiment [8], -7.43% (inactive). In addition, in experiment [2], the inhibition of aggregation was 8.2% (inactive). In addition, the nuclei count in experiment [2] came to 99.6%; in experiment [3], 111%. In addition, the fluorescence slope in experiment [4] is -0.413 (inactive); in experiment [6], 0.00568 (inactive). For the same molecule, in experiment [5], the NADPH fluorescence slope is -2.6e-05 (inactive).
As for `CCSc1nc2c(c(=O)n(C)c(=O)n2C)n1Cc1ccc(Cl)cc1`, the cell count in experiment [1] amounted to 440. Further, the inhibition in experiment [1] was 3.3% (inactive); in experiment [3] it was -15.6% (inactive); in experiment [7] it was 11.8% (inactive); in experiment [8], 4.67% (inactive). Moreover, the inhibition of aggregation in experiment [2] was 0.4% (inactive). The nuclei count in experiment [2] was 106%; in experiment [3] it was 112%. Moreover, the fluorescence slope is -0.527 (inactive) in experiment [4] and 0.00489 (inactive) in experiment [6]. Further, in experiment [5], the NADPH fluorescence slope is -4.7e-05 (inactive).
